Assay outcomes (PubChem BioAssay)
The list is not random: actives were taken first. Their share in the collection is about 2.2%.
Wee1 degr inh: Wee1 degradation inhibitors, primary screen, cell-based, HeLa, Wee1K328M-luciferase, luminescence; Wee1-like protein kinase (Homo sapiens), P30291; HeLa Luc-Wee1K328M stability; 100% = proteasome inhibitor MG132 effect; reporter increase, % at 5 µM; actives 1.2% (n = 220,000); AID 1321, 2008;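 active = activation above the mean of all tested compounds plus 3 SD, set per screening run, cut at about 8.8% in these data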;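 also: cells exposed to compound for 20 h before luminescence read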
thrombin 1536: human alpha-thrombin inhibitors, primary screen, counter-screen for coagulation protease inhibitor project, biochemical, 1536-well, fluorogenic AMC substrate; inhibition, % at 5 µM; Boc-VPR-AMC fluorogenic substrate cleavage; Prothrombin (Homo sapiens), P00734; actives 0.26% (n = 220,000);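 active = inhibition at or above 40%; inactive = inhibition below 40%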
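Material: human alpha-thrombin protein; Also added: Boc-VPR-AMC substrate, 15 µM final; Timing: enzyme reaction carried out at room temperature; Signal: fluorescence, ex 355 nm, em 460 nm; Measure: % inhibition of thrombin; Controls: enzyme without compound as high, wells lacking enzyme as low.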
FXIa inh 1536: human FXIa protease inhibitors, primary screen, biochemical, 1536-well | Coagulation factor XI (Homo sapiens), P03951 | purified FXIa, Boc-Glu-Ala-Arg-AMC fluorogenic substrate | inhibition, % at 5 µM | actives 0.14% (n = 220,000);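 active = inhibition of at least 40%; inactive = inhibition below 40%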;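 also: fluorescence of freed AMC excited at 355 nm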
hK5 inh: human KLK5 protease inhibitors, primary screen, biochemical, 1536-well; recombinant hK5, fluorogenic AMC substrate cleavage; Kallikrein-5 (Homo sapiens), Q9Y337; inhibition, % at 5 µM; AID 873, 2007; actives 0.59% (n = 210,000);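 active = inhibition of 40% or more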
FXIIa inh: human FXIIa protease inhibitors, primary screen, biochemical, 1536-well; Coagulation factor XII (Homo sapiens), P00748; purified FXIIa, Boc-QGR-AMC fluorogenic substrate, 2 h; inhibition, % at 5 µM; actives 0.3% (n = 220,000); in the data active = inhibition above about 40%
Large screens that a line does not name were inactive.

COc1cc(N2CCCC2)c(OC)cc1/C=C(/C#N)c1ccc(Br)cc1	hK5 inh 50
O=C(NC(=S)NC1CCSC1=O)c1ccccc1Cl (stereo not given)	none
O=C(NCCCn1ccnc1)c1cccc(S(=O)(=O)NCc2ccccc2)c1	none
O=C(CSc1ncn[nH]1)N1CCOCC1	none
CCN(CC)c1ccc(/C=C(\C#N)C(=O)NCc2ccco2)cc1	hK5 inh 64
O=C1c2oc3ccccc3c(=O)c2C(c2cccc(F)c2)N1CCCO (stereo not given)	FXIIa inh 51
CC(CCc1ccccc1)NC(=O)c1cccc([N+](=O)[O-])c1 (stereo not given)	none
O=c1c(Cl)c(N2CCOCC2)cnn1-c1nc2ccccc2[nH]1	none
Cc1cc(C(=O)NNc2c(Cl)cccc2Cl)n(C(C)(C)C)n1	none
Cc1nc(-c2cnn(-c3ccccc3)c2)c2cc(C)oc2n1	thrombin 1536 66.9
Cc1ccc(CN(C)CC(=O)Nc2ccc3c(c2)CCC3)cc1	hK5 inh 47
CC(C)NC(=O)CSc1nc(-c2ccccc2)cs1	thrombin 1536 40, FXIa inh 1536 46
OC(CN1C2=NCCN2c2ccccc21)c1ccc(Br)cc1 (stereo not given)	hK5 inh 53
CCCS(=O)(=O)N1CCC(C(=O)NCCCOC)CC1	none
COc1ccc(CN(CC(=O)NCc2ccco2)C(=O)CCC(=O)Nc2ccccn2)cc1	none
O=c1[nH]c2ccc(NC(=S)Nc3ccc(F)cc3)cc2[nH]1	Wee1 degr inh 9.7
COc1ccc(S(=O)(=O)n2[nH]c(=O)c(CCO)c2C)c([N+](=O)[O-])c1	none
Cc1c(C(=O)NCc2ccc(S(N)(=O)=O)cc2)oc2ccc(Cl)cc12	none (no result: hK5 inh)
CC(C)c1nc(N2CCN(C(=O)c3ccccc3)CC2)c(C#N)c2c1COC(C)(C)C2	none
Cc1cc(C)n(CCNc2nc3nonc3nc2N2CCCCC2)n1	none
COc1cccc(NC(=O)Nc2ccccc2SC)c1	FXIIa inh 102
COc1ccc2ccccc2c1/C=N/NC(=O)c1sc(N)c(C#N)c1C	hK5 inh 63.5
Cc1ccc(C(=O)OC(C)CN2CCN(C)CC2)cc1 (stereo not given)	none
COc1cccc(NC(=O)Nc2cccnc2)c1	hK5 inh 71, FXIIa inh 40
Cc1ccc(C)c(NC(=O)CN(C)C(=O)c2cccc(S(=O)(=O)N(C)C)c2)c1	Wee1 degr inh 10
COc1ccc(CCNS(=O)(=O)c2ccc3c(c2)CCN3C(=O)C2CC2)cc1OC	none
c1ccc(CNc2ncnc3c2oc2ccccc23)nc1	Wee1 degr inh 10.3
CC(C)c1cc(C(C)C)c(S(=O)(=O)NNC(=O)c2ccncc2)c(C(C)C)c1	none
O=C(C1CC(=O)N(C2CCCCC2)C1)N1CCc2ccccc21 (stereo not given)	none
Cn1c(=O)c2cc(NC(=O)c3ccccc3Cl)c(=O)oc2n(C)c1=O	thrombin 1536 80
Fc1ccccc1NC(=S)N1CCN(Cc2ccccc2)CC1	none
Cc1ccc2c(c1)C(O)(CC(=O)c1ccc3c(c1)OCO3)C(=O)N2 (stereo not given)	none
CC(OC(=O)c1ccc(-c2ccc([N+](=O)[O-])cc2)o1)C(=O)NC(N)=O (stereo not given)	none
O=C(CCn1cnc2ccccc2c1=O)Nc1cccc(Cl)c1Cl	none
COc1ccc(C(=O)Nc2ccccc2C(=O)O)cc1NC(=O)C(c1ccccc1)c1ccccc1	none
CCN1/C(=C/c2ccc3cccc(C)c3[n+]2CC)Sc2ccccc21	hK5 inh 50.7
Cn1c(NC(=O)c2ccccc2F)c(-c2cccs2)c(=O)c2ccccc21	none
Cc1cc(N/N=C/c2ccccc2Br)nc2ccccc12	hK5 inh 42.0
Cc1ccc(CN2CC34C=CC(O3)C(C(=O)NCc3ccco3)C4C2=O)cc1 (stereo not given)	hK5 inh 156
CCOC(=O)c1cc(C(=O)c2ccccc2O)cn2c(=O)c3c(C)c(C)sc3nc12	none (no result: FXIIa inh)
CCOC(=O)C1=C(C)C2C3C(=O)N(c4cc(C)ccc4C)C(=O)C3C1(C)C1C(=O)N(c3cc(C)ccc3C)C(=O)C21 (stereo not given)	Wee1 degr inh 9.1
CCCCNC(=O)C1C2C=CC3(CN(Cc4ccc(C)cc4)C(=O)C13)O2 (stereo not given)	none
COC1CCCN(Cc2cn(C)nc2-c2ccc(Oc3ccccc3)cc2)C1 (stereo not given)	none (no result: hK5 inh)
CN1CCN(C(=O)c2ccc3c(=O)n4c(nc3c2)CCCCC4)CC1	hK5 inh 42
COC(=O)c1cc(NC(=O)c2ccoc2C)cc(C(=O)OC)c1	hK5 inh 40.5
